Paper PMC5680101 (The journal of physical chemistry. B, 2017)
Values joined by “and” are separate entries in the source; they are usually repeats but may differ in a detail not shown here. Equal values may be shown once. Read-outs that look alike come from different tables or passages of the source. One block for each compound: values may come before it.

Tests used:
FhuA ΔC/Δ5L = FhuA ΔC/Δ5L (Escherichia coli, UniProt P06971, DEL561-566/INS560[…], form not given); type: binding, E. coli
SELENOS U188S = biological target: T1, SELENOS U188S (Homo sapiens, UniProt Q9BQE4); assay: steady-state FP anisotropy, DDM desolvation of SELENOS U188S; type: binding; conditions: solubilized in 1.3 mM DDM
T1 sequence (Q9BQE4 with tags, fused parts or gaps): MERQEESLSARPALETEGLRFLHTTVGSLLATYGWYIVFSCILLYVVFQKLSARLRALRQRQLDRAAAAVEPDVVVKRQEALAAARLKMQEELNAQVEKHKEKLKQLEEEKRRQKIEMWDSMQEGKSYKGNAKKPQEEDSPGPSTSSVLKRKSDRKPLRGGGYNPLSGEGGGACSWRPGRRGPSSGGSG
Summary of the method: (§1)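 Human proteins expressed as MBP fusions and purified in 1.3 mM DDM, which was the starting detergent concentration. Each was labelled with Texas Red C2 maleimide on its single accessible cysteine (C92 in SELENOK, C174 in SELENOS). Samples were diluted in wells with DDM buffers to 200 nM protein in 200 mM NaCl, 50 mM HEPES pH 7.4, 24°C. FP read at […] after 15 min equilibration; 24 h endpoints at 4°C. rmin extrapolated to lowest DDM.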

α-helical proteins = assay: FP anisotropy, DDM proteomicelles of the α-helical proteins; type: binding, Homo sapiens; conditions: 200 mM NaCl, 50 mM HEPES, pH 7.4, 24°C
Summary of the method: as §1

[1] = in water; ref Anatrace, [29], [63]; cited from earlier work
SELENOK U92C = biological target: T2, SELENOK U92C (Homo sapiens, UniProt Q9Y6D0, U92C); assay: steady-state FP anisotropy, DDM desolvation of SELENOK U92C; type: binding; conditions: solubilized in 1.3 mM DDM
T2 sequence (Q9Y6D0 2-94 U92C): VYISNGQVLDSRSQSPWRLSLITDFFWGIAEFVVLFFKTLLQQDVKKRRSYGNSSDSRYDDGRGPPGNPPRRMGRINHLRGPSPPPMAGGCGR
Summary of the method: as §1

OmpG = OmpG (Escherichia coli, UniProt P76045, D245C); assay: biochemical; type: binding, E. coli
FhuA ΔC/Δ7L_30N = FhuA ΔC/Δ7L_30N (Escherichia coli, UniProt P06971); type: binding, E. coli
FhuA ΔC/Δ5L_25N = FhuA ΔC/Δ5L_25N (Escherichia coli, UniProt P06971); type: binding, E. coli
[2] = calculated at the midpoint of the dissociation phase
[3] = decrease in hydrodynamic radius as a result of detergent desolvation
[4] = four-parameter Hill fit, 200 mM NaCl, 50 mM HEPES, pH 7.4, 24°C
[5] = maximum anisotropy at detergent concentrations above the CMC, 200 mM NaCl, 50 mM HEPES, pH 7.4
[6] = maximum hydrodynamic radius of the proteomicelle
[7] = minimum anisotropy, extrapolated for the lowest detergent concentration, 200 mM NaCl, 50 mM HEPES, pH 7.4
[8] = read-out: Kd (apparent dissociation constant), midpoint of dose-dependent dissociation phase, 200 mM NaCl, 50 mM HEPES, pH 7.4, 24°C
[9] = rotational diffusion coefficient under desolvation conditions
[10] = rotational diffusion coefficient under solvation conditions
[11] = anisotropy determined in 6 M Gdm-HCl

FhuA ΔC/Δ5L, sequence (P06971 194-747, stated change not applied): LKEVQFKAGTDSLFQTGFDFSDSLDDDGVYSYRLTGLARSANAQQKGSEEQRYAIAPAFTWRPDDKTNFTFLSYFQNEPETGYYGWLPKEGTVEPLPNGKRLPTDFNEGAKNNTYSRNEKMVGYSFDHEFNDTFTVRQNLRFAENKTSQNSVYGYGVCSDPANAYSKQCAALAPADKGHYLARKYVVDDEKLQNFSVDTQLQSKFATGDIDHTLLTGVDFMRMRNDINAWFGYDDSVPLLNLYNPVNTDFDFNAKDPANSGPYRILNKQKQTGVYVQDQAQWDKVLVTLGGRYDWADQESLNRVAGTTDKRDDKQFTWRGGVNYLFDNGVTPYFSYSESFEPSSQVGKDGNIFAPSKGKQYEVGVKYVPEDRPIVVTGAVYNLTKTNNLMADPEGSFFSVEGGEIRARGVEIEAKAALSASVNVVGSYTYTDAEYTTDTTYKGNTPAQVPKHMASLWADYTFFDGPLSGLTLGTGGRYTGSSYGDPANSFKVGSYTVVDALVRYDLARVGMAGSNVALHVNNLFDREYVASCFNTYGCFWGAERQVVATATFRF
FhuA ΔC/Δ7L_30N, sequence (P06971 194-747, stated change not applied): as above
FhuA ΔC/Δ5L_25N, sequence (P06971 194-747, stated change not applied): as above
OmpG, sequence (P76045 22-301 D245C): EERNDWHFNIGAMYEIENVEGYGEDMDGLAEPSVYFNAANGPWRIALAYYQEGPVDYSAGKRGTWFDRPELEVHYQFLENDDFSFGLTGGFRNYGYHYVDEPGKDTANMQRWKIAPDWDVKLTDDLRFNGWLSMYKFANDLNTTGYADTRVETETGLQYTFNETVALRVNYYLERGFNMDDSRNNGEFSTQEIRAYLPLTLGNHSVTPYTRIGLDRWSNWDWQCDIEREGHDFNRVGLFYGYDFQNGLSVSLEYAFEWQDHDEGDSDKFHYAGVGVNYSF

Structure (SMILES): CCCCCCCCCCCCOS(=O)(=O)[O-].[Na+] [SDS]
- minimum anisotropy value, r0 (FhuA ΔC/Δ5L; in 40 mM SDS): ~ 0.16

- rotational diffusion coefficient, Dr fast (SELENOS U188S): ~ 1.1×10^8 s^−1
- rmin (SELENOS U188S; 200 nM protein): 0.103 ± 0.002
- apparent Kd relative to the CMC (α-helical proteins): greater than the CMC
- rotational diffusion coefficient, Dr fast (SELENOK U92C): ~ 1.3×10^8 s^−1
- rmin (SELENOK U92C; 200 nM protein): 0.095 ± 0.002
Structure (SMILES): CCCCCCCCCCCCO[C@@H]1O[C@H](CO)[C@@H](O[C@H]2O[C@H](CO)[C@@H](O)[C@H](O)[C@H]2O)[C@H](O)[C@H]1O [DDM, n-dodecyl-β-D-maltoside]
- Aggregation number, Nagg [1]: ~78–149

Structure (SMILES): OC[C@H]1O[C@H](O[C@H]2[C@H](O)[C@@H](O)[C@H](OCCCCC3CCCCC3)O[C@@H]2CO)[C@H](O)[C@@H](O)[C@@H]1O [CYMAL-4, 4-cyclohexyl-1-Butyl-β-D-maltoside]
- q (slope factor or transition steepness) (OmpG; [2]): 0.25 mM⁻¹
- ΔRh (OmpG; [3]): 1.2 ± 0.1 nm
- p (Hill coefficient) (OmpG; [4]): 6.7 ± 0.1
- rmax (OmpG; [5]): 0.326 ± 0.001
- Rh max (OmpG; [6]): 2.6 nm
- rmin (OmpG; [7]): 0.163 ± 0.001
- Kd (OmpG; [8]): 4.6 ± 0.1 mM
- Dr fast (OmpG; [9]): 5.8 ± 0.1 10^7 s^−1
- Dr slow (OmpG; [10]): 0.90 ± 0.01 10^7 s^−1
- ΔG (OmpG; ΔG = RT ln Kd): -3.2 ± 0.1 kcal/mol
- q (slope factor or transition steepness) (FhuA ΔC/Δ7L_30N; [2]): 0.17 mM⁻¹
- ΔRh (FhuA ΔC/Δ7L_30N; [3]): 1.5 ± 0.2 nm
- p (Hill coefficient) (FhuA ΔC/Δ7L_30N; [4]): 2.3 ± 0.9
- rmax (FhuA ΔC/Δ7L_30N; [5]): 0.345 ± 0.004
- Rh max (FhuA ΔC/Δ7L_30N; [6]): 2.9 nm
- rmin (FhuA ΔC/Δ7L_30N; [7]): 0.168 ± 0.025
- Kd (FhuA ΔC/Δ7L_30N; [8]): 4.5 ± 1.1 mM
- Dr fast (FhuA ΔC/Δ7L_30N; [9]): 5.5 ± 1.2 10^7 s^−1
- Dr slow (FhuA ΔC/Δ7L_30N; [10]): 0.63 ± 0.05 10^7 s^−1
- ΔG (FhuA ΔC/Δ7L_30N; ΔG = RT ln Kd): -3.2 ± 0.1 kcal/mol
- q (slope factor or transition steepness) (FhuA ΔC/Δ5L; [2]): 0.38 mM⁻¹
- ΔRh (FhuA ΔC/Δ5L; [3]): 1.7 ± 0.1 nm
- p (Hill coefficient) (FhuA ΔC/Δ5L; [4]): 3.7 ± 0.1
- rmax (FhuA ΔC/Δ5L; [5]): 0.367 ± 0.001
- Rh max (FhuA ΔC/Δ5L; [6]): 3.6 nm
- rmin (FhuA ΔC/Δ5L; [7]): 0.242 ± 0.001
- Kd (FhuA ΔC/Δ5L; [8]): 5.3 ± 0.1 mM
- Dr fast (FhuA ΔC/Δ5L; [9]): 2.6 ± 0.1 10^7 s^−1
- Dr slow (FhuA ΔC/Δ5L; [10]): 0.36 ± 0.01 10^7 s^−1
- ΔG (FhuA ΔC/Δ5L; ΔG = RT ln Kd): -3.1 ± 0.1 kcal/mol
- q (slope factor or transition steepness) (FhuA ΔC/Δ5L_25N; [2]): 0.28 mM⁻¹
- ΔRh (FhuA ΔC/Δ5L_25N; [3]): 1.4 ± 0.1 nm
- p (Hill coefficient) (FhuA ΔC/Δ5L_25N; [4]): 5.2 ± 0.3
- rmax (FhuA ΔC/Δ5L_25N; [5]): 0.341 ± 0.001
- Rh max (FhuA ΔC/Δ5L_25N; [6]): 2.9 nm
- rmin (FhuA ΔC/Δ5L_25N; [7]): 0.166 ± 0.001
- Kd (FhuA ΔC/Δ5L_25N; [8]): 5.7 ± 0.1 mM
- Dr fast (FhuA ΔC/Δ5L_25N; [9]): 5.6 ± 0.1 10^7 s^−1
- Dr slow (FhuA ΔC/Δ5L_25N; [10]): 0.69 ± 0.01 10^7 s^−1
- ΔG (FhuA ΔC/Δ5L_25N; ΔG = RT ln Kd): -3.1 ± 0.1 kcal/mol

Structure (SMILES): Cl.N=C(N)N [Gdm-HCl, guanidinium hydrochloride]
- rmax (FhuA ΔC/Δ5L; [11]): ~0.16
- rmin (FhuA ΔC/Δ5L; [11]): ~0.16
- basal (minimum) anisotropy readout, r1 (FhuA ΔC/Δ5L; fully unfolded, most rotationally diffusive protein in 6 M Gdm-HCl): 0.16 and ~ 0.16
- Dr fast (FhuA ΔC/Δ5L; in 6 M Gdm-HCl): ~6.0 10^7 s^−1
- Dr slow (FhuA ΔC/Δ5L; in 6 M Gdm-HCl): ~6.0 10^7 s^−1
- Rh max (FhuA ΔC/Δ5L; in 6 M Gdm-HCl): 1.4 nm
